The test system of assay [1] is HT-29. As to the kind of experiment: Cytotoxicity against human HT-29 cells incubated for 72 hrs by Cell titer blue assay. It counts as functional, cell-based. The settings on record: HT-29, 72 h. The essentials: (§1)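 Cells grown in RPMI 1640 with 10% FBS, penicillin and streptomycin at 37 °C, 5% CO₂; 5,000 log-phase cells per well seeded, left overnight, then exposed 72 h to serial dilutions from DMSO (DMSO vehicle; paclitaxel positive control). Viability read by CellTiter-Blue absorbance; IC50 relative to vehicle by nonlinear regression; triplicate, three independent experiments.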

Assay [2] relates to OVCAR-3. As to the kind of experiment: Cytotoxicity against human OVCAR-3 cells incubated for 72 hrs by Cell titer blue assay. The format is functional, cell-based. The settings on record: OVCAR-3, 72 h. An outline of the steps: as §1
The subject of assay [3] is OVCAR-5. Kind of assay: Cytotoxicity against human OVCAR-5 cells incubated for 72 hrs by Cell titer blue assay. The format is functional, cell-based. The settings on record: OVCAR-5, 72 h. An outline of the steps: as §1
The test system of assay [4] is MDA-MB-231. Kind of assay: Upregulation of p-Akt expression in human MDA-MB-231 cells at 0.5 uM incubated for 5 hrs by Western blot analysis. It counts as functional, cell-based. An outline of the steps:
(§2)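 MDA-MB-231 cells in DMEM with 10% FBS and antibiotics, seeded overnight, then exposed to 0.5 µM or 0.48 µM (from DMSO) for 5 h at 37 °C. Cells washed in cold PBS, lysed in RIPA with EDTA and protease inhibitors; equal protein immunoblotted for p-Akt or NF-κB p50, normalized to β-actin; n = 3, t test versus control.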

In assay [5] the test system is MDA-MB-231. Kind of assay: Cytotoxicity against human MDA-MB-231 cells incubated for 72 hrs by Cell titer blue assay. The format is functional, cell-based. As to conditions: MDA-MB-231, 72 h. The essentials:
as §1

Assay [6] concerns MDA-MB-435. Kind of assay: Cytotoxicity against human MDA-MB-435 cells incubated for 72 hrs by Cell titer blue assay. It counts as functional, cell-based. As to conditions: MDA-MB-435, 72 h. The essentials:
as §1

Assay [7] can be described thus: Cytotoxicity against human FT194 cells incubated for 72 hrs by Cell titer blue assay. The format is functional, cell-based. As to conditions: FT194, 72 h. The essentials:
as §1

In assay [8] the test system is MDA-MB-231. Kind of assay: Downregulation of NF-kappaB p50 expression in human MDA-MB-231 cells at 0.5 uM incubated for 5 hrs by Western blot analysis. It counts as functional, cell-based. An outline of the steps:
as §2

The test system of assay [9] is MDA-MB-231. Kind of assay: Upregulation of Akt expression in human MDA-MB-231 cells at 1 to 10 uM incubated for 72 hrs by Western blot analysis. The format is functional, cell-based. The settings on record: dose 1-10 µM. An outline of the steps:
(§3)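 MDA-MB-231 cells in DMEM with 10% FBS, penicillin and streptomycin; 5,000 cells per well seeded, left overnight, then exposed to 1.0, 5.0 or 10.0 µM (from DMSO) for 72 h at 37 °C. Surviving cells lysed in RIPA with 1 mM EDTA and protease inhibitors; equal protein (BCA) immunoblotted, signals normalized to β-actin; three independent experiments, t test versus control.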

Assay [10] concerns MDA-MB-231. Kind of assay: Upregulation of NF kappaB p65 expression in human MDA-MB-231 cells at 1 to 10 uM incubated for 72 hrs by Western blot analysis. The format is functional, cell-based. As to conditions: dose 1-10 µM. The essentials:
as §3

Assay [11] deals with MDA-MB-231. Kind of assay: Downregulation of NF kappaB p52 expression in human MDA-MB-231 cells at 5 to 10 uM incubated for 72 hrs by Western blot analysis. It counts as functional, cell-based. The settings on record: dose 5-10 µM. An outline of the steps: as §3
The test system of assay [12] is MDA-MB-231. Kind of assay: Effect on NF-kappaB p52 expression in human MDA-MB-231 cells at 1 to 10 uM incubated for 72 hrs by Western blot analysis. The settings on record: dose 1-10 µM. The format is functional, cell-based. An outline of the steps:
as §3

Assay [13] relates to MDA-MB-231. As to the kind of experiment: Effect on PI3K expression in human MDA-MB-231 cells at 1 to 10 uM incubated for 72 hrs by Western blot analysis. The format is functional, cell-based. As to conditions: dose 1-10 µM. The essentials:
as §3

Assay [14] deals with Sodium/potassium-transporting ATPase (Sus scrofa). As to the kind of experiment: Inhibition of NA+/K+ ATPase (porcine cerebral cortex) activity incubated for 15 mins in presence of ATP by ADP-Glo assay.
The subject of assay [15] is MDA-MB-231. Kind of assay: Downregulation of NF kappaB p50 expression in human MDA-MB-231 cells at 1 to 10 uM incubated for 72 hrs by Western blot analysis. As to conditions: dose 1-10 µM.
Assay [16] relates to MDA-MB-231. Kind of assay: Upregulation of p-Akt expression in human MDA-MB-231 cells at 0.48 uM incubated for 5 hrs by Western blot analysis. The format is functional, cell-based. An outline of the steps:
as §2

The subject of assay [17] is MDA-MB-231. As to the kind of experiment: Downregulation of NF-kappaB p50 expression in human MDA-MB-231 cells at 0.48 uM incubated for 5 hrs by Western blot analysis. It counts as functional, cell-based. The essentials:
as §2

Activity calls are given as the source filed them. No cut-off for these calls is given here.

For the molecule `CC(=O)O[C@H]1C(=O)[C@@]2(C)[C@H]([C@H](OC(=O)c3ccccc3)[C@]3(O)C[C@H](OC(=O)[C@H](O)[C@@H](NC(=O)c4ccccc4)c4ccccc4)C(C)=C1C3(C)C)[C@]1(OC(C)=O)CO[C@@H]1C[C@@H]2O` [PACLITAXEL], the IC50 came to 3400 nM in assay [1], 4.9 nM in assay [2] and 7300 nM in [3].

For the molecule `CO[C@H]1C[C@H](O[C@H]2CC[C@]3(C)C4[C@H](O)C(=O)[C@]5(C)[C@@H](C6=CC(=O)OC6)CC[C@]5(O)[C@@]45O[C@H]5C[C@@H]3C2)O[C@@H](C)[C@@H]1O` (stereo not given in full), the result in [4], in assay [9], in [10], in [11] and in assay [15] was Active. In addition, the IC50 in assay [1] was determined as 220 nM; in [5], 500 nM; in assay [2], 140 nM; in assay [3], 440 nM; in assay [6] it was 200 nM; in assay [7], 1100 nM. The IC50 in [14] is 1200 nM. In addition, the result in assay [8], in [12] and in [13] was inactive.

On to `C[C@H]1O[C@@H](O[C@H]2[C@@H](O)C[C@H](O[C@H]3[C@@H](O)C[C@H](O[C@H]4CC[C@@]5(C)[C@H](CC[C@@H]6[C@@H]5C[C@@H](O)[C@]5(C)[C@@H](C7=CC(=O)OC7)CC[C@]65O)C4)O[C@@H]3C)O[C@@H]2C)C[C@H](O)[C@@H]1O`, for which the result in assay [16], in assay [9], in assay [10] and in assay [15] was Active. Moreover, the result in assay [17], in [12] and in assay [13] was inactive.

The record behind these values is ChEMBL document CHEMBL5321243, “The Cytotoxic Cardiac Glycoside (-)-Cryptanoside A from the Stems of Cryptolepis dubia and Its Molecular Targets” (J Nat Prod, 2023).
